Compound activity from PubChem BioAssay.
PKA-R2B activ: PKA-R2B complex activation; 340,000 compounds, 0.079% hits; P22694+P31323; activation, % at 11.4 µM; PKA-R2B holoenzyme dissociation, Cy5-IP20 fluorescence polarization; R2B truncated from residue 108, S112A mutant; 0% DMSO only, 100% 113 µM cGMP;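 active = activation above a cutoff set at the mean over all compounds plus 3 SD, cut at about 18% in these data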;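 also: higher means more holoenzyme dissociation and a rise in polarization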
CDK5 p35 inh: inhibitors of human CDK5/p35 kinase. Recombinant CDK5/p35, ADP-Glo luminescence, 60 min. 330,000 compounds, 0.01% hits. Q00535+Q15078. inhibition, % at 10 µM;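 active = highest replicate inhibition of at least 50% and at least 75% of replicates reaching 50%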
SR-BI uptake up: SR-BI HDL lipid transfer activation. CHO ldlA[mSR-BI] cells, DiI-HDL uptake fluorescence, 3 h; 100 = double the neutral-control signal. activation, % at 12.5 µM. 320,000 compounds, 0.096% hits. AID 504775;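 active = mean replicate activation of at least 60% and every replicate at or above 60%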
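Test system: SR-BI-overexpressing, LDLR-lacking CHO cells; Also added: labelled HDL, 10 µg/mL; Measured by: bottom-read cell fluorescence after medium removal, ex 550/em 595 nm; Timing: 3 h uptake period with compound, 37 °C; Buffer or medium: F12, 0.5% BSA, 25 mM HEPES; Doses: single compound concentration, delivered by pin transfer.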
SR-BI DiI inh: mouse SR-BI HDL lipid transfer inhibition | 320,000 compounds, 0.96% hits | inhibition, % at 12.5 µM | ldlA[mSR-BI] CHO cells, DiI-HDL uptake fluorescence, 3 h | AID 488896 | Q61009;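 active = mean replicate inhibition of at least 70% and a set share of replicates each scoring 70 or more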
dFosB act-1: enhances mouse delta FosB homodimer DNA binding. P13346. purified delta FosB, TAMRA-CDK5 oligo fluorescence polarization; percent of positive-control signal above neutral wells. activation, % at 25 µM. 340,000 compounds, 0.99% hits. AID 493131;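 active = mean activation above about 17%, with every replicate also reaching it, limit read from the data, passing the limit was not always enough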
Target sequence (P13346 whole entry, looked up): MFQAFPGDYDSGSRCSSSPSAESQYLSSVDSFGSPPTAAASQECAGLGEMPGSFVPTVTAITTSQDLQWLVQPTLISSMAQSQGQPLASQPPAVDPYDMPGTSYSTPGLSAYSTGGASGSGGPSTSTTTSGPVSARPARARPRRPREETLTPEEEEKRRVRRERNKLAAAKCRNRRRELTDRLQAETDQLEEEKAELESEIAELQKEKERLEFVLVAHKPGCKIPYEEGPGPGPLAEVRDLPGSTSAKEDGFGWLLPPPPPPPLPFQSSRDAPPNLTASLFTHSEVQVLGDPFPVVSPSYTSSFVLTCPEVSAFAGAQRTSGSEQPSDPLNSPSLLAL
PKA-R1A activ: PKA-R1A complex activation | 340,000 compounds, 0.083% hits | PKA-R1A dissociation, Cy5-IP20 fluorescence polarization; scaled: DMSO 0%, 113 µM cGMP 100% | P00514+P68181 | activation, % at 11.4 µM;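 active = percent activation above the mean of all tested compounds plus 3 SD, cut at about 19% in these data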;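 also: higher means more PKAc released from R1A so a rise in polarization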
dFosB act-2: activators of mouse delta FosB homodimer DNA binding. 2,400 tested, under 10 active. AID 588690. shares compounds with dFosB act-1. activation, % at 24.9 µM. purified delta FosB, TAMRA-CDK5 oligo fluorescence polarization; normalised: neutral wells 0, positive control 100;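 active = highest replicate activation at or above 34% and every replicate reaching that threshold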;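 also: higher polarization means more probe DNA bound by delta FosB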
Large screens that a line does not name were inactive (follow-up assays come after a bar, where shown). An excerpt weighted towards active compounds, which were near 2.1% of everything screened.

O=C(Nc1nc(-c2ccccc2Cl)cs1)c1cccnc1	dFosB act-1 29 | dFosB act-2 inactive
Cc1c(C(=O)NNC(=O)c2ccccc2O)oc2ccc(Br)cc12	SR-BI DiI inh 129, dFosB act-1 37 | dFosB act-2 inactive
CC1=C(C(N)=O)C(c2cccnc2)n2nc(SCc3ccccc3Cl)nc2N1 (configuration not stated)	dFosB act-1 101 | dFosB act-2 inactive
NC(=O)COC(=O)c1oc2ccccc2c1CSc1ccc(Cl)cc1	dFosB act-1 18 | dFosB act-2 inactive
CC(=O)Nc1nc(-c2ccc3c(c2)CC(C)N3C(=O)C2CC2)c(C)s1 (configuration not stated)	none (no result: SR-BI uptake up, SR-BI DiI inh)
O=C(Nc1cccc([N+](=O)[O-])c1)c1cccc(C(=O)Nc2cccc([N+](=O)[O-])c2)c1	dFosB act-1 34 | dFosB act-2 inactive
Cc1ccsc1/C=N/NC(=O)c1nnn(-c2nonc2N)c1CSc1ccccc1	dFosB act-1 18 | dFosB act-2 inactive
CC(C)(C)OC(=O)N1CCC(c2c(C(=O)NCC3CCN(C4CCCC4)C3)cnn2-c2ccccc2Cl)CC1 (configuration not stated)	none (no result: SR-BI uptake up, SR-BI DiI inh)
CCOC(=O)c1c(CSC(=N)N)n(-c2ccccc2)c2cc(Br)c(OC(C)=O)cc12	dFosB act-1 30 | dFosB act-2 inconclusive
CN(C)CCSc1nc(N)c2c3c(sc2n1)CN(C)CC3	dFosB act-1 25 | dFosB act-2 inactive
COC(=O)C1CCN(C(=O)COC(=O)CNC(=O)c2ccc(Cl)cc2Cl)CC1	none
CCCn1nc(C(=O)NNC(=O)CCCOc2ccc(C)cc2)c2ccccc2c1=O	none
CC(C)(C)S(=O)N1Cc2cc(CO)ccc2[C@@H]1CCO (some centres not stated)	none (no result: SR-BI uptake up, SR-BI DiI inh)
N#Cc1c(NCCN)nc(-c2ccco2)c2c1CCCC2	dFosB act-1 26 | dFosB act-2 inactive
O=C(Nc1cc(S(=O)(=O)Nc2ccc(Cl)cc2)ccc1O)c1ccc(S(=O)(=O)N2CCCCCC2)cc1	none
CCOC(=O)c1ccc(S(=O)(=O)N2CCN(Cc3cc4c(cc3O)OCO4)CC2)cc1	none
CCN(CC)CCN(C(=O)c1ccc(C(=O)c2ccccc2)cc1)c1nc2c(OC)cccc2s1	dFosB act-1 33.4 | dFosB act-2 inactive
CC(C)(C)c1ccc(OCCC(=O)Nc2ccc(N3CCOCC3)cc2N2CCOCC2)cc1	none
O=C(Cc1cccc2ccccc12)N/N=C/c1ccc(OC(=O)/C=C/c2ccco2)cc1	dFosB act-1 18 | dFosB act-2 inactive
Cc1c(C(=O)Nc2cccc([N+](=O)[O-])c2)csc1-c1ccccc1	SR-BI DiI inh 89, dFosB act-1 58 | dFosB act-2 inactive
CCc1ccc2nc(N(CCCN(C)C)C(=O)c3ccc(S(=O)(=O)N4CCc5ccccc5C4)cc3)sc2c1	dFosB act-1 47 | dFosB act-2 inactive
Cc1ccc(-n2c(C)nc3c(cnn3-c3ccccc3Cl)c2=O)cc1C	none
COc1ccccc1C(=O)NC(=S)Nc1ccc(N2CCOCC2)c(Cl)c1	none
COCCCN1C(=O)C(CC(=O)NCc2ccco2)CC(C(=O)N(C)C)=C1C (configuration not stated)	none (no result: CDK5 p35 inh, SR-BI uptake up, SR-BI DiI inh, dFosB act-1)
O=C(CN1C(=O)c2ccccc2C1=O)NCC(=O)OCC(=O)c1ccc(Br)cc1	dFosB act-1 46 | dFosB act-2 inactive
CN(Cc1ccccc1)C(=O)c1ccc(NC(=O)Cc2ccc(NC(=O)C3CCCN(C(=O)C4CC4)C3)cc2)cc1 (configuration not stated)	none
CCOc1ccc(/C=N/NC(=O)c2cc3ccccc3cc2OC)cc1	dFosB act-1 19 | dFosB act-2 inactive
Cc1cc(C(=O)N/N=C/c2cc(Br)cc(Br)c2OC(=O)c2cccc(F)c2)n[nH]1	SR-BI DiI inh 121.5, dFosB act-1 52.7 | dFosB act-2 inactive
O=C(CC1S/C(=N/N=C/c2c[nH]c3ccc(OCc4ccccc4)cc23)NC1=O)Nc1ccccc1 (configuration not stated)	dFosB act-1 32 | dFosB act-2 inactive
Cc1c(Cl)cccc1NC(=O)CCNC(=O)N1CC(=O)Nc2ccccc21	dFosB act-1 23.4 | dFosB act-2 inactive
CCc1cc2ccc(C)c(C)c2nc1SCC(=O)NNC(=O)c1ccco1	dFosB act-1 28 (no result: SR-BI uptake up, SR-BI DiI inh) | dFosB act-2 inactive
COc1ccc2nc(NC(=O)C3CC(=O)N(c4ccc5c(c4)OCCO5)C3)sc2c1 (configuration not stated)	none
Cc1ccc(N(C)S(=O)(=O)c2cccc(C(=O)N3CCN(Cc4ccccc4)CC3)c2)cc1	none
O=C(Oc1ccc(/C=N/NC(=O)c2ccccn2)cc1)c1cccc(Br)c1	dFosB act-1 19.0 | dFosB act-2 inactive
Cc1ccc(C2=NOC3(CC(=O)N(c4ccc(C)cc4)C3=O)C2)cc1 (configuration not stated)	dFosB act-1 29 | dFosB act-2 inactive
COc1ccc(Nc2oc(COc3ccc(Cl)cc3)nc2C#N)cc1	dFosB act-1 22 | dFosB act-2 inactive
COc1ccccc1CNC(=O)CSc1nc(N)c(C#N)c(-c2cccs2)c1C#N	dFosB act-1 75 | dFosB act-2 inactive
COC(=O)[C@]1(C)N[C@H](c2ccc(-c3cccc(Cl)c3)cc2)[C@@H]2C(=O)N(C)C(=O)[C@@H]21	none
COc1ccc2nc(N(CCN(C)C)C(=O)/C=C/c3cccs3)sc2c1	dFosB act-1 42 | dFosB act-2 inactive
O=[N+]([O-])c1ccc2c(c1)/C(=N\O)c1ccccc1-2	dFosB act-1 27 | dFosB act-2 inactive
CN(C)c1nc(NCc2ccccc2)nc(N/N=C/c2ccc(Br)cc2)n1	none
CCS(=O)(=O)c1ccc2oc(SCC(=O)N3CCCCC3)nc2c1	none
Cc1ccc(C)c(NC(=O)CN(C)C(=O)c2ccccc2OCc2ccccc2Cl)c1	none
CC[n+]1ccccc1/C=C/c1ccc(N(C)C)cc1	none
Cc1ccc(NC(=O)Cn2c(=O)n(Cc3ccco3)c(=O)c3ccccc32)c(C)c1	dFosB act-1 32 | dFosB act-2 inactive
COc1ccc2cc(C3(C)NC(=O)N(CC(=O)N4CCCCC4)C3=O)ccc2c1 (configuration not stated)	none
